In ChEMBL document CHEMBL2434934, “Multicomponent synthesis and anticonvulsant activity of monocyclic 2,6-diketopiperazine derivatives” (Med Chem Res, 2013):
The source made the active and inactive calls. The rule behind the calls is not given here.

Experiments:
[1] = tested on: Mus musculus; experiment: Anticonvulsant activity in albino mouse assessed as protection against maximal electroshock-induced seizures at 100 mg/kg, ip after 2 hrs; format: functional, organism-based; design: dose 100 mg/kg
Method in brief: (§1)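 A 0.2 s electrical stimulus of 50 mA was applied to mice through corneal electrodes primed with an electrolyte solution containing an anesthetic. This followed ip dosing at 30, 100 or 300 mg/kg, with testing at two or more time points. Protection meant abolition of the hindlimb tonic extensor component, scored as number protected/number tested.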

[2] = tested on: Mus musculus; experiment: Neurotoxicity in albino mouse at 30 mg/kg, ip after 2 hrs by rotarod test; format: toxicity, organism-based; design: dose 30 mg/kg, route intraperitoneal; conditions: in vivo
Method in brief: (§2)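 Mice received the compound ip and were tested at intervals of 0.25 to 4 h after dosing. Neurological impairment was scored as inability to keep equilibrium on a rod rotating at 6 rpm for a given time. The footnotes also record inability to grasp the rod and loss of righting reflex. Results were expressed as number toxic/number tested.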

[3] = tested on: Mus musculus; experiment: Anticonvulsant activity in albino mouse assessed as protection against maximal electroshock-induced seizures at 30 mg/kg, ip after 2 hrs; format: functional, organism-based; design: dose 30 mg/kg; method in brief: as §1
[4] = tested on: Mus musculus; experiment: Anticonvulsant activity in albino mouse assessed as protection against maximal electroshock-induced seizures at 300 mg/kg, ip after 2 hrs; format: functional, organism-based; design: dose 300 mg/kg; method in brief: as §1
[5] = tested on: Mus musculus; experiment: Neurotoxicity in albino mouse at 300 mg/kg, ip after 2 hrs by rotarod test; format: toxicity, organism-based; design: dose 300 mg/kg, route intraperitoneal; conditions: in vivo; method in brief: as §2
[6] = tested on: Mus musculus; experiment: Neurotoxicity in albino mouse at 100 mg/kg, ip after 2 hrs by rotarod test; format: toxicity, organism-based; design: dose 100 mg/kg, route intraperitoneal; conditions: in vivo; method in brief: as §2
[7] = tested on: Mus musculus; experiment: Anticonvulsant activity in albino mouse assessed as protection against maximal electroshock-induced seizures at 300 mg/kg, ip after 4 hrs; format: functional, organism-based; design: dose 300 mg/kg; method in brief: as §1
[8] = tested on: Mus musculus; experiment: Anticonvulsant activity in albino mouse assessed as protection against maximal electroshock-induced seizures at 300 mg/kg, ip after 0.5 hrs; format: functional, organism-based; design: dose 300 mg/kg; method in brief: as §1
[9] = tested on: Mus musculus; experiment: Anticonvulsant activity in albino mouse assessed as protection against maximal electroshock-induced seizures at 30 mg/kg, ip after 0.5 to 4 hrs; format: functional, organism-based; design: dose 30 mg/kg; method in brief: as §1
[10] = tested on: Mus musculus; experiment: Anticonvulsant activity in albino mouse assessed as protection against 6 Hz psychomotor seizure at 100 mg/kg, ip after 0.25 to 0.5 hrs; format: functional, organism-based; design: dose 100 mg/kg
Method in brief: (§3)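 Mice given 100 mg/kg ip and tested at intervals between 0.25 and 4 h. A constant-current device delivered corneal stimulation at 32 mA as 0.2 ms monopolar rectangular pulses at 6 Hz for 3 s. Mice were restrained during stimulation, then released into an observation cage. The readout was protection against the psychomotor seizure (stunned posture, forelimb clonus, Straub tail), scored as number protected/number tested.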

[11] = tested on: Mus musculus; experiment: Neurotoxicity in albino mouse at 100 mg/kg, ip after 0.5 to 4 hrs by rotarod test; format: toxicity, organism-based; design: dose 100 mg/kg, route intraperitoneal; conditions: in vivo; method in brief: as §2
[12] = tested on: Mus musculus; experiment: Neurotoxicity in albino mouse at 300 mg/kg, ip after 4 hrs by rotarod test; format: toxicity, organism-based; design: dose 300 mg/kg, route intraperitoneal; conditions: in vivo; method in brief: as §2
[13] = tested on: Mus musculus; experiment: Neurotoxicity in albino mouse at 30 mg/kg, ip after 0.5 to 4 hrs by rotarod test; format: toxicity, organism-based; design: dose 30 mg/kg, route intraperitoneal; conditions: in vivo; method in brief: as §2
[14] = tested on: Mus musculus; experiment: Anticonvulsant activity in albino mouse assessed as protection against 6 Hz psychomotor seizure at 100 mg/kg, ip after 1 to 4 hrs; format: functional, organism-based; design: dose 100 mg/kg; method in brief: as §3
[15] = tested on: Mus musculus; experiment: Neurotoxicity in albino mouse assessed as loss of righting reflex at 300 mg/kg, ip after 0.5 hrs by rotarod test; format: toxicity, organism-based; design: dose 300 mg/kg, route intraperitoneal; conditions: in vivo; method in brief: as §2
[16] = tested on: Mus musculus; experiment: Anticonvulsant activity in albino mouse assessed as protection against subcutaneous metrazole-induced seizures at 100 mg/kg, ip after 0.5 to 4 hrs; format: functional, organism-based; design: dose 100 mg/kg
Method in brief: (§4)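 Mice were dosed ip at 30, 100 or 300 mg/kg and tested at two or more time points. Protection meant absence of clonic seizures lasting at least 5 s, scored as number protected/number tested.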

[17] = tested on: Mus musculus; experiment: Anticonvulsant activity in albino mouse assessed as protection against subcutaneous metrazole-induced seizures at 300 mg/kg, ip after 0.5 to 4 hrs; format: functional, organism-based; design: dose 300 mg/kg; method in brief: as §4
[18] = tested on: Mus musculus; experiment: Anticonvulsant activity in albino mouse assessed as protection against subcutaneous metrazole-induced seizures at 30 mg/kg, ip after 0.5 to 4 hrs; format: functional, organism-based; design: dose 30 mg/kg; method in brief: as §4
[19] = tested on: Mus musculus; experiment: Neurotoxicity in albino mouse at 100 mg/kg, ip after 0.25 to 4 hrs by rotarod test; format: toxicity, organism-based; design: dose 100 mg/kg, route intraperitoneal; conditions: in vivo; method in brief: as §2
[20] = tested on: Mus musculus; experiment: Anticonvulsant activity in albino mouse assessed as protection against maximal electroshock-induced seizures at 100 mg/kg, ip after 0.5 to 4 hrs; format: functional, organism-based; design: dose 100 mg/kg; method in brief: as §1
[21] = tested on: Mus musculus; experiment: Neurotoxicity in albino mouse at 300 mg/kg, ip after 0.5 hrs by rotarod test; format: toxicity, organism-based; design: dose 300 mg/kg, route intraperitoneal; conditions: in vivo; method in brief: as §2
[22] = tested on: Mus musculus; experiment: Neurotoxicity in albino mouse at 100 mg/kg, ip after 0.5 to 2 hrs by rotarod test; format: toxicity, organism-based; design: dose 100 mg/kg, route intraperitoneal; conditions: in vivo; method in brief: as §2
[23] = tested on: Mus musculus; experiment: Anticonvulsant activity in albino mouse assessed as protection against 6 Hz psychomotor seizure at 100 mg/kg, ip after 0.5 to 2 hrs; format: functional, organism-based; design: dose 100 mg/kg; method in brief: as §3

Which results are given for `O=C1NC(=O)[C@@H](c2ccccc2)N[C@H]1c1ccccc1`?
Activity [1]: inactive; Activity [2]: Non-toxic; Activity [3]: inactive; Activity [4]: inactive; Activity [5]: Non-toxic; Activity [6]: Non-toxic

Which Activity [7] does the source give for `CC(C)[C@@H]1N[C@@H](c2ccccc2)C(=O)NC1=O` here?
Its Activity is “inactive”.

What about the Activity [8] of the same compound?
Its Activity is “Active”.

What about the Activity [9] of the same compound?
The Activity was “inactive”.

What about the Activity [10] of the same compound?
Its Activity is “Active”.

And the Activity [11]?
The Activity was “Non-toxic”.

What about the Activity [12] of the same compound?
Its Activity is “Non-toxic”.

What about the Activity [13] of the same compound?
Its Activity is “Non-toxic”.

And the Activity [14]?
Its Activity is “inactive”.

And the Activity [15]?
The Activity was “Toxic”.

What about the Activity [16] of the same compound?
Its Activity is “inactive”.

And the Activity [17]?
The Activity was “inactive”.

What about the Activity [18] of the same compound?
Its Activity is “inactive”.

What about the Activity [19] of the same compound?
Its Activity is “Non-toxic”.

`O=C1CN(Cc2ccccc2)C(c2ccccc2)C(=O)N1` (racemic) was tested. Which Activity [1] did it give?
Its Activity is “inactive”.

And the Activity [2]?
Its Activity is “Non-toxic”.

And the Activity [3]?
The Activity was “inactive”.

What about the Activity [5] of the same compound?
The Activity was “Non-toxic”.

What about the Activity [6] of the same compound?
The Activity was “Non-toxic”.

How did the Activity [7] turn out when `CC[C@H](C)[C@@H]1N[C@@H](c2ccccc2)C(=O)NC1=O` was run?
Its Activity is “inactive”.

And the Activity [8]?
Its Activity is “inactive”.

And the Activity [20]?
The Activity was “inactive”.

What about the Activity [9] of the same compound?
The Activity was “inactive”.

What about the Activity [11] of the same compound?
Its Activity is “Non-toxic”.

And the Activity [12]?
Its Activity is “Non-toxic”.

And the Activity [13]?
The Activity was “Non-toxic”.

And the Activity [16]?
Its Activity is “inactive”.

What about the Activity [17] of the same compound?
The Activity was “inactive”.

What about the Activity [18] of the same compound?
The Activity was “inactive”.

With `O=C1CN(c2ccccc2)C(c2ccccc2)C(=O)N1` (racemic) as the compound, how does the Activity [7] read?
Its Activity is “inactive”.

What about the Activity [8] of the same compound?
Its Activity is “inactive”.

And the Activity [20]?
The Activity was “inactive”.

What about the Activity [9] of the same compound?
Its Activity is “inactive”.

And the Activity [11]?
Its Activity is “Non-toxic”.

And the Activity [21]?
The Activity was “Non-toxic”.

And the Activity [12]?
The Activity was “Non-toxic”.

What about the Activity [13] of the same compound?
Its Activity is “Non-toxic”.

And the Activity [16]?
The Activity was “inactive”.

And the Activity [17]?
The Activity was “inactive”.

And the Activity [18]?
Its Activity is “inactive”.

For `CC(C)C[C@@H]1N[C@@H](c2ccccc2)C(=O)NC1=O`, which Activity [7] is on record?
The Activity was “inactive”.

And the Activity [8]?
Its Activity is “Active”.

What about the Activity [20] of the same compound?
The Activity was “inactive”.

What about the Activity [9] of the same compound?
Its Activity is “inactive”.

What about the Activity [11] of the same compound?
The Activity was “Non-toxic”.

What about the Activity [12] of the same compound?
Its Activity is “Non-toxic”.

What about the Activity [13] of the same compound?
The Activity was “Non-toxic”.

And the Activity [16]?
The Activity was “inactive”.

What about the Activity [17] of the same compound?
Its Activity is “inactive”.

What about the Activity [18] of the same compound?
Its Activity is “inactive”.

`O=C1NC(=O)[C@H](c2ccccc2)N[C@H]1Cc1ccccc1` was tested. Which Activity [7] did it give?
Its Activity is “inactive”.

And the Activity [8]?
Its Activity is “Active”.

And the Activity [20]?
The Activity was “inactive”.

And the Activity [9]?
The Activity was “inactive”.

What about the Activity [11] of the same compound?
Its Activity is “Non-toxic”.

What about the Activity [21] of the same compound?
Its Activity is “Non-toxic”.

What about the Activity [12] of the same compound?
Its Activity is “Non-toxic”.

And the Activity [13]?
The Activity was “Non-toxic”.

What about the Activity [16] of the same compound?
Its Activity is “inactive”.

And the Activity [17]?
Its Activity is “inactive”.

What about the Activity [18] of the same compound?
The Activity was “inactive”.

With `CC(C)[C@@H]1N[C@H](c2ccccc2)C(=O)NC1=O` as the compound, how does the Activity [7] read?
The Activity was “inactive”.

What about the Activity [8] of the same compound?
The Activity was “Active”.

And the Activity [20]?
The Activity was “inactive”.

What about the Activity [9] of the same compound?
Its Activity is “inactive”.

And the Activity [11]?
Its Activity is “Non-toxic”.

And the Activity [12]?
The Activity was “Non-toxic”.

And the Activity [13]?
The Activity was “Non-toxic”.

What about the Activity [16] of the same compound?
Its Activity is “inactive”.

What about the Activity [17] of the same compound?
Its Activity is “inactive”.

What about the Activity [18] of the same compound?
The Activity was “inactive”.

With `O=C1NC(=O)[C@H](c2ccccc2)N[C@H]1c1ccccc1` as the compound, how does the Activity [2] read?
The Activity was “Non-toxic”.

What about the Activity [3] of the same compound?
Its Activity is “inactive”.

And the Activity [22]?
The Activity was “Non-toxic”.

What about the Activity [4] of the same compound?
The Activity was “Active”.

And the Activity [23]?
The Activity was “inactive”.

What about the Activity [5] of the same compound?
The Activity was “Toxic”.
